Here are results for seven compounds from ChEMBL document CHEMBL1128527, “Modification of receptor selectivity and functional activity in cholecystokinin peptoid ligands” (J Med Chem, 1995).

As usually defined, the EC50 is the concentration that produces a half-maximal response. As usually defined, the IC50 is the point on the concentration scale where inhibition reaches its midpoint. Read a high IC50 as weaker potency in that assay. What is called pKB is the KB on a negative log10 scale, so that one unit is a factor of ten. A low value points to a high KB.

Test [1] relates to Rattus norvegicus. Nature of the test: The compound was evaluated for the dose(ip) required to achieve half-maximal inhibition of feeding at 30 min in rats. The format is functional. To be noted: 0.5 h. Put shortly:
(§1)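 Male Long-Evans rats (225–300 g) conditioned 2 weeks to a liquid diet. Animals fasted 100 min, then given test compound ip in propylene glycol (1 mL/kg) followed at once by an oral saline preload (8 mL/kg). Diet offered 20 min later and intake measured at 30 min. ED50 is the dose giving half-maximal inhibition; 8–10 rats per dose, normalized to each rat's pretreatment-day response.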

The subject of test [2] is Rattus norvegicus. Nature of the test: The compound was evaluated for the maximal reduction in feeding achieved at 1 uM/kg dose(ip). The format is functional. Particulars: in the assay text read “0.5 umol/kg” for “1 uM/kg”.
Test [3] is filed under the species Cavia porcellus. Nature of the test: mCCK-8 contraction induced by 30 uM in vitro, normalized to CCK-8 (1 uM). It is filed as functional. Put shortly: (§2)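 Isolated guinea pig gallbladder. Contraction produced by test compound at 30 μM is expressed relative to CCK-8 (1 μM).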
The test system of test [4] is Rattus norvegicus. Nature of the test: Compound was evaluated for the dose(ip) required to achieve half-maximal inhibition of feeding at 30 min in rats. It is filed as functional. To be noted: 0.5 h. Put shortly:
as §1

The species named for test [5] is Cavia porcellus. Nature of the test: In vitro concentration required to induce contraction of isolated GPGB. It is filed as functional. Put shortly:
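Isolated guinea pig gallbladder contraction. pEC50 (−log EC50 ± SD) assayed in triplicate.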

Test [6] addresses T1, Cholecystokinin receptor type A (Homo sapiens, UniProt P32238).
T1 sequence (P32238 whole entry): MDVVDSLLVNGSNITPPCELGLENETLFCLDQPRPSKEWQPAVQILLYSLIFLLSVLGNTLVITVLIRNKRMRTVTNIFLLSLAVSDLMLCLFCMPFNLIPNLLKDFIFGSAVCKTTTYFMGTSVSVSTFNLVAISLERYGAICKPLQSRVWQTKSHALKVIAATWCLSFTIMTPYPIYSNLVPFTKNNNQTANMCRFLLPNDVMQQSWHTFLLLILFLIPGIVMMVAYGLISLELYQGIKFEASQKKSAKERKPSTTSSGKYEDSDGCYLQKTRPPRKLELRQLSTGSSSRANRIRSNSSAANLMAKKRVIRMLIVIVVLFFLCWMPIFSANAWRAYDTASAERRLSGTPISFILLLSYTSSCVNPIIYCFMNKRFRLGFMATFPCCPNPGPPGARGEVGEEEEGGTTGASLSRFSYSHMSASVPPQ
Nature of the test: In vitro displacement of [125I]BH-CCK-8 from cDNA of human Cholecystokinin type A receptor expressed in CHO-K1 cells. The format is cell-based. A general note: Loss of bound radioactivity is the signal in a displacement assay; it reports binding, not function.

Test [7] concerns Rattus norvegicus. Nature of the test: Compound was evaluated for the maximal reduction in feeding achieved at 1 uM/kg dose(ip). The format is functional. Put shortly:
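Conditioned male Long-Evans rats fasted 100 min, dosed ip at 1 μmol/kg in propylene glycol (1 mL/kg), then given an oral saline preload (0.9%, 8 mL/kg). Liquid diet offered 20 min later. Maximal reduction of feeding is the mean of 8–10 animals, normalized to the vehicle pretreatment-day intake.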

The target in test [8] is T1, Cholecystokinin receptor type A. Nature of the test: Compound was evaluated for the [Ca2+] mobilization innstably transfected CHO-K1 cell lines expressing human Cholecystokinin type A receptor. The format is cell-based.
Test [9] deals with T2, Cholecystokinin receptor type A (Cavia porcellus) (UniProt Q63931).
T2 sequence (whole entry): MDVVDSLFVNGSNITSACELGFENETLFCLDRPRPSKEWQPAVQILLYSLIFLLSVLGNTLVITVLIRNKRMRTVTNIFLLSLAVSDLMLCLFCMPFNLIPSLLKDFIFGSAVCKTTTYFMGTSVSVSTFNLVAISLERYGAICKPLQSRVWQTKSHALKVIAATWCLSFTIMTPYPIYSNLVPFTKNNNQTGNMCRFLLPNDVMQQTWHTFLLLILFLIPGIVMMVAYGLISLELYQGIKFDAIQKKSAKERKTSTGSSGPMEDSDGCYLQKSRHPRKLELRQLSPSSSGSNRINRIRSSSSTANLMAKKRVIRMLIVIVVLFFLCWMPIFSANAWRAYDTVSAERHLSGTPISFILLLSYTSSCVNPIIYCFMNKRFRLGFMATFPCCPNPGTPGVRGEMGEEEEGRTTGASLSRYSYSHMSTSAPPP
Nature of the test: The compound was evaluated for the contraction as % of CCK-8 maximum against Cholecystokinin type A receptor in guinea pig gallbladder.

Test [10] addresses T3, Gastrin/cholecystokinin type B receptor (Homo sapiens, UniProt P32239).
T3 sequence (P32239 whole entry): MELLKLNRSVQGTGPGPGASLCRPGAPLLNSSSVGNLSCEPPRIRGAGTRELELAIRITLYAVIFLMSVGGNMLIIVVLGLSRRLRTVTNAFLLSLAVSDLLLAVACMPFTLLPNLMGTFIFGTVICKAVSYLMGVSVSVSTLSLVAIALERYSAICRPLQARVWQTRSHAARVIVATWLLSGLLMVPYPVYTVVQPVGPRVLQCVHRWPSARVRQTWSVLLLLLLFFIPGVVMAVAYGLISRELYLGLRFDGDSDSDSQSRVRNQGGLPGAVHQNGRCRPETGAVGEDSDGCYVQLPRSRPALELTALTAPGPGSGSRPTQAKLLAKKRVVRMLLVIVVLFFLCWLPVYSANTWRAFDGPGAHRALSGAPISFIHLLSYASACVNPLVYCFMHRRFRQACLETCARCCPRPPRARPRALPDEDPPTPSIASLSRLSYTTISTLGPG

Test [11] concerns Rattus norvegicus. Nature of the test: Compound was evaluated for the dose(ip) required to achieve half-maximal inhibition of feeding at 30 min in rats. It is filed as functional. To be noted: 0.5 h. Put shortly:
as §1

The species named for test [12] is Cavia porcellus. Nature of the test: The compound was evaluated for contraction as % of CCK-8 maximum against Cholecystokinin type A receptor in guinea pig gallbladder.
The target in test [13] is T3, Gastrin/cholecystokinin type B receptor. Nature of the test: Compound was evaluated for the [Ca2+] mobilization innstably transfected CHO-K1 cell lines expressing human Cholecystokinin type B receptor. It is filed as cell-based.
In test [14] the target is T4, Gastrin/cholecystokinin type B receptor (Homo sapiens) (UniProt P32239).
T4 sequence (whole entry): T3 sequence (P32239 whole entry)

The species named for test [15] is Cavia porcellus. Nature of the test: mCCK-8 contraction induced by 30 uM in vitro, normalized to CCK-8 (1 uM); IA = 'inactive'. It is filed as functional. Put shortly:
as §2

Test [16] is filed under the species Cavia porcellus. Nature of the test: The compound was evaluated for the pKB, single dose pA2 against Cholecystokinin type A receptor in guinea pig gallbladder. The format is functional. Put shortly:
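Isolated guinea pig gallbladder. Antagonism against CCK-8 is expressed as pKB, a single-dose pA2.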

Test [17] is filed under the species Cavia porcellus. Nature of the test: mCCK-8 contraction induced by 30 uM in vitro, normalized to CCK-8 (1 uM); IA ='inactive'. The format is functional. Put shortly: as §2

Activity calls are given as the source filed them. The calls are words filed in the database; no cut-off is given here. Numbered stars: 1 amine (or outer) side, 2 acyl side, 3 side chain; on linkers, the order of the positions; unused ones are H or OH. Square brackets hold non-standard residues; d marks the D form. Side chains are listed from the residue outwards. Peptide text beside a SMILES is read from it. * marks the point of attachment. NMeF = CN[C@@H](Cc1ccccc1)C(=O)O; NH(2-Me-phenyl) = Cc1ccccc1N*; CO = O=C([*:1])[*:2]

Turning to `CSCC[C@H](NC(=O)[C@H](Cc1ccc(OS(=O)(=O)O)cc1)NC(=O)[C@@H](N)CC(=O)O)C(=O)NCC(=O)N[C@@H](Cc1c[nH]c2ccccc12)C(=O)N[C@@H](CCSC)C(=O)N[C@@H](CC(=O)O)C(=O)N[C@@H](Cc1ccccc1)C(N)=O` [SINCALIDE], the ED50 in the test with Rattus norvegicus [1] was found to be 0.027 µmol/kg. The max inhibition with Rattus norvegicus [2] amounted to 95%. The compound also returned an Activity in the test listed under Cavia porcellus [3] of 100%.
With `CC(=O)N[C@@H](Cc1c[nH]c2ccccc12)C(=O)N[C@@H](CCCCNC(=O)Nc1ccccc1C)C(=O)N[C@@H](CC(=O)O)C(=O)N(C)[C@@H](Cc1ccccc1)C(N)=O` (Ac-WK([CO-NH(2-Me-phenyl)])D[NMeF]-NH2), in the test with Rattus norvegicus [4], the ED50 was found to be 0.01 µmol/kg. Also, the EC50 is 1.58 nM in the test filed under Cavia porcellus [5] and 3.98 nM in test [8]. Also, the half-inhibitory concentration (IC50) in [6] is 20 nM. In the test with Rattus norvegicus [7], the max inhibition amounted to 67%. The same compound registered a contraction, % of CCK-8 max in test [9] of 105%.
Turning to `Cc1ccccc1NC(=O)NCCCC[C@H](CNC(=O)[C@@](C)(Cc1c[nH]c2ccccc12)NC(=O)OC1C2CC3CC(C2)CC1C3)NC(=O)CCC(=O)O` (stereo not given in full), the IC50 in test [10] is 20 nM; in test [6] it was 12 nM. Also, the ED50 with Rattus norvegicus [11] was found to be 0.03 µmol/kg. The EC50 in the test listed under Cavia porcellus [5] is 27.5 nM; in [13], 2510 nM; in [8], 3.16 nM. Moreover, in the test filed under Cavia porcellus [12], the “contraction, % of CCK-8 max” value amounted to 72%. In the test on Rattus norvegicus [7], this compound gave a Max inhibition of 59%. The compound further had a pKB in test [14] of 7.7.
In the case of `Cc1ccccc1NC(=O)NCCCC[C@@H](CNC(=O)CCC(=O)O)NC(=O)[C@@](C)(Cc1c[nH]c2ccccc12)NC(=O)OC1C2CC3CC(C2)CC1C3` (stereo not given in full), the outcome in the test filed under Cavia porcellus [15] was inactive. In the test listed under Cavia porcellus [16], this compound gave a pKB of 7. Besides, the IC50 is 224 nM in test [10] and 60.3 nM in [6].
As for `Cc1ccccc1NC(=O)NCCCC[C@@H](CNC(=O)CCC(=O)O)NC(=O)[C@](C)(Cc1c[nH]c2ccccc12)NC(=O)OC1C2CC3CC(C2)CC1C3` (stereo not given in full), the result in the test filed under Cavia porcellus [17] was inactive. The IC50 in test [10] is 7080 nM; in test [6], 724 nM.
Consider `Cc1ccccc1NC(=O)NCCCC[C@H](CNC(=O)[C@](C)(Cc1c[nH]c2ccccc12)NC(=O)OC1C2CC3CC(C2)CC1C3)NC(=O)CCC(=O)O` (stereo not given in full), for which the IC50 is 178 nM in test [10] and 229 nM in [6]. In the test listed under Cavia porcellus [5], this compound gave an EC50 of 832 nM. The “contraction, % of CCK-8 max” value in the test listed under Cavia porcellus [12] amounted to 83%.
Turning to `C[C@](Cc1c[nH]c2ccccc12)(NC(=O)OC1[C@H]2C[C@@H]3C[C@@H](C[C@H]1C3)C2)C(=O)NC[C@H](NC(=O)CCC(=O)O)c1ccccc1` (stereo not given in full) [CI-988], the Activity in the test listed under Cavia porcellus [3] is given as 24%.
